Usually CC50 stands for the concentration that lowers cell viability or growth by half. Read a high CC50 as better tolerance by the cells. What is called EC50 is the concentration needed to bring the measured effect to its halfway point. The inhibition is how much of the control response was suppressed. High values mean a response far below the control, low ones a response near the control.

A short description of data set [1]: Selectivity index, ratio of CC50 for human TZM-bl cells to EC50 for X4 tropic Human immunodeficiency virus 1 3B subtype B. The note with it: read-out: Ratio CC50/EC50. Format: toxicity, cell-based.
A short description of data set [2]: Selectivity index, ratio of CC50 for human TZM-bl cells to EC50 for R5 tropic Human immunodeficiency virus 1 ADA5 subtype B. The class given is toxicity, cell-based. The note with it: read-out: Ratio CC50/EC50.
Data set [3] can be described thus: Cytotoxicity against human TZM-bl cells after 48 hrs by MTT assay. The class given is cell-based. Put shortly: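 TZM-bl cells seeded 1×10^4/well and left overnight at 37 °C, 5% CO2. Medium then replaced with a two-fold dilution series of compound in quadruplicate. […] Mean of three independent assays.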
For orientation: Tetrazolium dyes change colour on reduction, which living cells bring about.

Data set [4] in a line: Selectivity index, ratio of CC50 for human TZM-bl cells to EC50 for R5 tropic Human immunodeficiency virus 1 VB59 subtype C. Format: toxicity, cell-based. The following applies: read-out: Ratio CC50/EC50.
The subject of data set [5] is Human immunodeficiency virus 1. Nature of the data set: Antiviral activity against X4 tropic Human immunodeficiency virus 1 UG070 subtype D infected in human TZM-bl cells assessed as reduction in virus-induced cytopathic effect after 48 hrs by luminescence assay. The note with it: Human immunodeficiency virus 1, UG070 subtype D, TZM-bl, 48 h; read-out: EC50. Format: functional, organism-based. Put shortly:
(§1)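 TZM-bl cells (HeLa-derived; CD4, CXCR4, CCR5; LTR-driven luciferase) seeded 1×10^4/well, left overnight at 37 °C, 5% CO2, then infected with 400 TCID50 virus for 2 h. Serial compound dilutions added in duplicate, only at levels giving >50% viability. […] Mean of two independent assays; nevirapine as positive control.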
Background: Damage to the host cells serves as the signal in cytopathic effect assays.

The test system of data set [6] is Human immunodeficiency virus 1. Nature of the data set: Antiviral activity against R5 tropic Human immunodeficiency virus 1 VB59 subtype C infected in human TZM-bl cells assessed as reduction in virus-induced cytopathic effect after 48 hrs by luminescence assay. The class given is functional, organism-based. The note with it: Human immunodeficiency virus 1, VB59 subtype C, TZM-bl, 48 h; read-out: EC50. Put shortly:
as §1

The nature of data set [7]: Selectivity index, ratio of CC50 for human TZM-bl cells to EC50 for X4 tropic Human immunodeficiency virus 1 UG070 subtype D. Format: toxicity, cell-based. The following applies: read-out: Ratio CC50/EC50.
In data set [8] the test system is Human immunodeficiency virus 1. Nature of the data set: Antiviral activity against R5 tropic Human immunodeficiency virus 1 ADA5 subtype B infected in human TZM-bl cells assessed as reduction in virus-induced cytopathic effect after 48 hrs by luminescence assay. The class given is functional, organism-based. The note with it: Human immunodeficiency virus 1, ADA5 subtype B, TZM-bl, 48 h; read-out: EC50. An outline of the steps:
as §1

The test system of data set [9] is Human immunodeficiency virus. The data set can be described thus: Inhibition of HIV reverse transcriptase at 100 ug/ml after 1 hr by ELISA relative to control. An outline of the steps:
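Kit ELISA for HIV RT. Template/primer, biotin- and DIG-labelled dNTPs and RT enzyme in lysis buffer incubated 1 h at 37 °C. Product captured on streptavidin, detected with anti-DIG-peroxidase and ABTS substrate, and read at 405 nm. Percent inhibition calculated against a no-inhibitor sample.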
In general terms: ELISA stands for enzyme-linked immunosorbent assay.

The test system of data set [10] is Human immunodeficiency virus 1. The data set can be described thus: Antiviral activity against X4 tropic Human immunodeficiency virus 1 3B subtype B infected in human TZM-bl cells assessed as reduction in virus-induced cytopathic effect after 48 hrs by luminescence assay. The class given is functional, organism-based. The note with it: Human immunodeficiency virus 1, 3B subtype B, TZM-bl, 48 h; read-out: EC50. Put shortly:
as §1

In the case of `Cc1cc(C)nc(N2C(=O)CSC2c2c(Cl)cccc2[N+](=O)[O-])c1` (stereo not given), the selectivity ratio was determined as 6940 in data set [1], 1740 in [2], 1690 in data set [4] and 1690 in data set [7]. The compound also had a CC50 at 48 h in data set [3] of 139 µM. The EC50 is 0.08 µM in data set [5], 0.08 µM in [6], 0.08 µM in data set [8] and 0.02 µM in data set [10]. The compound also gave an inhibition in [9] of 91.5%.

With `N#Cc1ccc(NN2C(=O)CSC2c2c(F)cccc2Cl)cc1` (stereo not given), the selectivity ratio in data set [1] amounted to 2.27; in [2], 4.7; in data set [4] it was 2.18; in data set [7] it was 1.54. Half-maximal cytotoxicity in data set [3] (CC50 at 48 h) was put at 76.5 µM. For the same compound, the EC50 is 49.6 µM in data set [5], 35 µM in data set [6], 16.2 µM in data set [8] and 33.5 µM in data set [10]. In data set [9], this compound returned an inhibition of 26.3%.

`COc1cc(OC)nc(N2C(=O)CSC2c2c(F)cccc2F)n1` (stereo not given): the selectivity ratio in [1] stood at 310; in data set [2], 250; in data set [4] it was 161; in data set [7], 144. The compound further yielded a CC50 at 48 h in data set [3] of 77.5 µM. In addition, the 50% effective concentration (EC50) in [5] was found to be 0.53 µM; in data set [6], 0.48 µM; in data set [8], 0.31 µM; in data set [10], 0.25 µM. Moreover, the inhibition in data set [9] stood at 82.9%.

On to `Cc1ccnc2c1NC(=O)c1cccnc1N2C1CC1` [NEVIRAPINE], for which the selectivity ratio in data set [1], in [2], in data set [4] and in data set [7] was 2060 throughout. It took 76.1 µM to reach half-maximal cytotoxicity in data set [3] (CC50 at 48 h). Besides, the EC50 in data set [5], in [6], in data set [8] and in [10] was 0.03 µM throughout. Also, the inhibition in [9] came out at 99.2%.

As to `N#Cc1ccc(C2SCC(=O)N2c2ccc(C#N)cn2)cc1` (stereo not given), the selectivity ratio in [1] was determined as 2.38; in data set [2], 1.71; in data set [4], 1.59; in [7], 1.2. This compound also showed a cytotoxic concentration (CC50) at 48 h in data set [3] of 128 µM. The EC50 in [5] came out at 106 µM; in data set [6] it was 80.1 µM; in data set [8], 74.2 µM; in data set [10], 53.6 µM. The inhibition in [9] came to 30.4%.

`COc1cccc(OC)c1C1SCC(=O)N1c1cc(C)c(Br)c(C)n1` (stereo not given): the selectivity ratio stood at 38.6 in data set [1], 56.8 in [2], 34.6 in data set [4] and 36.3 in [7]. Moreover, in [3], the CC50 at 48 h was found to be 85.8 µM. For the same compound, the EC50 in data set [5] is 2.36 µM; in data set [6], 2.48 µM; in [8], 1.51 µM; in [10] it was 2.22 µM. The compound also gave an inhibition in [9] of 85.5%.

For the compound `Cc1ccc(S(=O)(=O)NN2C(=O)CSC2c2c(F)cccc2Cl)cc1` (stereo not given), the selectivity ratio was determined as 2.15 in data set [1], 2.1 in [2], 1.66 in [4] and 1.87 in data set [7]. The compound also registered a CC50 at 48 h in [3] of 136 µM. In addition, the EC50 turned out to be 72.4 µM in data set [5], 81.6 µM in [6], 64.6 µM in data set [8] and 63.1 µM in data set [10]. The compound also came in with an inhibition in data set [9] of 56.3%.

For the compound `O=C1CSC(c2c(Cl)cccc2Cl)N1Nc1ccccn1` (stereo not given), the selectivity ratio came out at 150 in data set [1], 80.5 in data set [2], 87.6 in [4] and 127 in [7]. For the same compound, the CC50 at 48 h in data set [3] worked out at 149 µM. Also, the EC50 amounted to 1.17 µM in data set [5], 1.7 µM in data set [6], 1.85 µM in data set [8] and 0.99 µM in data set [10]. In data set [9], the inhibition worked out at 97.4%.

In the case of `COc1cc(OC)nc(N2C(=O)CSC2c2c(Cl)cccc2[N+](=O)[O-])n1` (stereo not given), the selectivity ratio came out at 806 in data set [1], 366 in [2], 367 in [4] and 298 in data set [7]. In data set [3], the midpoint of cytotoxicity, the CC50 at 48 h, lay at 80.6 µM. In addition, the EC50 in data set [5] is 0.27 µM; in [6], 0.22 µM; in [8], 0.22 µM; in data set [10], 0.1 µM. In [9], this compound registered an inhibition of 79.4%.

With `O=C1CSC(c2c(F)cccc2Cl)N1Nc1ccccn1` (stereo not given), the selectivity ratio in data set [1] was determined as 72.7; in data set [2] it was 40.2; in data set [4] it was 28.7; in data set [7], 32.7. Moreover, in [3], the CC50 at 48 h came out at 153 µM. The EC50 in [5] turned out to be 4.66 µM; in data set [6], 5.31 µM; in data set [8], 3.79 µM; in data set [10], 2.1 µM. The same compound displayed an inhibition in data set [9] of 97.5%.

For `COc1cc(OC)nc(N2C(=O)CSC2c2c(Cl)cccc2Cl)n1` (stereo not given), the selectivity ratio in [1] was found to be 1220; in data set [2] it was 855; in data set [4], 662; in data set [7], 427. The CC50 at 48 h in data set [3] came to 85.4 µM. Further, the EC50 in data set [5] was determined as 0.2 µM; in data set [6], 0.12 µM; in data set [8], 0.1 µM; in data set [10] it was 0.07 µM. In data set [9], this compound came in with an inhibition of 76.8%.

`N#Cc1ccc(NN2C(=O)CSC2c2c(F)cccc2F)cc1` (stereo not given): the selectivity ratio in [1] was determined as 1; in data set [2], 1.58; in [4] it was 0.86; in data set [7] it was 0.74. The compound further returned a CC50 at 48 h in data set [3] of 42.2 µM. Further, the concentration for a half-maximal effect (EC50) in data set [5] worked out at 56.9 µM; in data set [6], 48.9 µM; in [8] it was 26.6 µM; in [10] it was 42.6 µM. Further, the inhibition in data set [9] is 34.5%.

These data come from ChEMBL document CHEMBL3286255, “Rational design and synthesis of novel thiazolidin-4-ones as non-nucleoside HIV-1 reverse transcriptase inhibitors” (Bioorg Med Chem, 2014).
